In brackets after ≈: the same amount, converted by molar mass. Activity calls are given as the source filed them. The calls are words filed in the database; no cut-off is given here.
Experiments:
L1210 [1] = test: Antitumor activity against mouse L1210 cells allografted in mouse assessed as increase in life span at 7 mg/kg, sc administered daily up to death started on day 5 post tumor implantation relative to control; type: functional; conditions: 120 h, route subcutaneous
CCRF-CEM = test: Cytotoxicity against human CCRF-CEM cells assessed as growth inhibition; type: functional; conditions: read-out: ID50 (the source's name)
L1210 [2] = test: Antitumor activity against mouse L1210 cells allografted in mouse assessed as median survival time at 150 mg/kg, ip qd administered every 3 days for 7 days; type: functional; conditions: route intraperitoneal
Procedure, shortened: (§1)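 Mice were inoculated ip with 10^5 L1210 leukemia cells on day 0. Dosing was ip on days 1, 4 and 7 in 10% Tween 80, with the methotrexate disodium salt in water, over 15–525 mg/kg. Survival was recorded in days as the range and median per group, with 5 treated and 10-15 untreated controls.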

L1210 [3] = test: Antitumor activity against mouse L1210 cells allografted in mouse assessed as increase in life span at 225 mg/kg, ip qd administered every 3 days for 7 days relative to control; type: functional; conditions: route intraperitoneal
Procedure, shortened: (§2)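 L1210 cells (10^5) implanted ip in mice on day 0. Compounds given ip in 10% Tween 80 on days 1, 4 and 7, at doses from 15 to 525 mg/kg. Methotrexate was given as the disodium salt in aqueous solution. Groups had 5 treated and 10-15 control animals. %ILS = 100 × (T − C)/C, where T and C are median survival days of treated and control mice.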

Serum [4] = test: Prodrug conversion in rat whole serum assessed as formation of methotrexate at 0.006 g measured up to 24 hrs by TLC analysis; type: ADME
Procedure, shortened: (§3)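 Fresh rat serum 0.9 mL plus compound 0.006 g in 0.1 mL Me2SO, incubated at 37 °C with gentle shaking for up to 24 h. Cooled on ice, diluted 1.5-fold with methanol to precipitate protein, centrifuged. Supernatant run on fluorescent cellulose TLC developed with 0.5 M phosphate buffer pH 7.4 to detect parent compound and metabolites.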

L1210 [5] = test: Antitumor activity against mouse L1210 cells allografted in mouse assessed as median survival time at 350 mg/kg, ip qd administered every 3 days for 7 days; type: functional; conditions: route intraperitoneal; procedure, shortened: as §1
[6] = molecular target: Dihydrofolate reductase (Lactobacillus casei) (UniProt P00381); test: Inhibition of methotrexate-resistant Lactobacillus casei ATCC 7469 dihydrofolate reductase; conditions: Lacticaseibacillus casei
Dihydrofolate reductase (Lactobacillus casei), sequence (P00381 whole entry): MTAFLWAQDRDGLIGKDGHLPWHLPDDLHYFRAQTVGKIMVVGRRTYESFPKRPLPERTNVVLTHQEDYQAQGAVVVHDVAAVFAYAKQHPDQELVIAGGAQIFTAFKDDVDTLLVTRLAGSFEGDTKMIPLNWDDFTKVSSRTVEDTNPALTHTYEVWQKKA

L1210 [7] = test: Antitumor activity against mouse L1210 cells allografted in mouse assessed as increase in life span at 150 mg/kg, ip qd administered every 3 days for 7 days relative to control; type: functional; conditions: route intraperitoneal; procedure, shortened: as §2
L1210 [8] = test: Antitumor activity against mouse L1210 cells allografted in mouse assessed as increase in life span at 350 mg/kg, ip qd administered every 3 days for 7 days relative to control; type: functional; conditions: route intraperitoneal; procedure, shortened: as §2
L1210 [9] = test: Antitumor activity against mouse L1210 cells allografted in mouse assessed as increase in life span at 525 mg/kg, ip qd administered every 3 days for 7 days relative to control; type: functional; conditions: route intraperitoneal; procedure, shortened: as §2
L1210 [10] = test: Antitumor activity against mouse L1210 cells allografted in mouse assessed as median survival time at 525 mg/kg, ip qd administered every 3 days for 7 days; type: functional; conditions: route intraperitoneal; procedure, shortened: as §1
L1210 [11] = test: Antitumor activity against mouse L1210 cells allografted in mouse assessed as median survival time at 225 mg/kg, ip qd administered every 3 days for 7 days; type: functional; conditions: route intraperitoneal; procedure, shortened: as §1
L1210 [12] = test: Antitumor activity against mouse L1210 cells allografted in mouse assessed as increase in life span at 0.18 mg/kg, sc administered daily up to death started on day 5 post tumor implantation relative to control; type: functional; conditions: 120 h, route subcutaneous
Serum [13] = test: Prodrug conversion in rat whole serum assessed as formation of methotrexate measured after 1 hr by TLC analysis; type: ADME; procedure, shortened: as §3
L1210 [14] = test: Antitumor activity against mouse L1210 cells allografted in mouse assessed as median survival time at 25 mg/kg, ip qd administered every 3 days for 7 days; type: functional; conditions: route intraperitoneal; procedure, shortened: as §1
Liver = test: Prodrug conversion in mouse liver assessed as formation of methotrexate at 100 mg/kg, ip measured after 6 to 24 hrs by TLC analysis; type: ADME, organism-based; set-up: dose 100 mg/kg, route intraperitoneal; conditions: in vivo
L1210 [15] = test: Antitumor activity against mouse L1210 cells allografted in mouse assessed as increase in life span at 50 mg/kg, ip qd administered every 3 days for 7 days relative to control; type: functional; conditions: route intraperitoneal; procedure, shortened: as §2
Plasma = test: Prodrug conversion in mouse plasma assessed as formation of methotrexate at 100 mg/kg, ip measured after 6 to 24 hrs by TLC analysis; type: ADME, organism-based; set-up: dose 100 mg/kg, route intraperitoneal; conditions: in vivo
Procedure, shortened: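 Normal mice received a single ip dose of 100 mg/kg in 10% Tween 80. One animal was killed at 6 h and one at 24 h. Blood was taken by ocular puncture with a heparinized syringe and the red cells spun down. Plasma 0.2 mL was cooled on ice and diluted with methanol 0.4 mL to precipitate protein, then centrifuged. Analysed by cellulose TLC developed in 0.5 M phosphate buffer pH 7.4.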

L1210 [16] = test: Antitumor activity against mouse L1210 cells allografted in mouse assessed as increase in life span at 100 mg/kg, ip qd administered every 3 days for 7 days relative to control; type: functional; conditions: route intraperitoneal; procedure, shortened: as §2
L1210 [17] = test: Antitumor activity against mouse L1210 cells allografted in mouse assessed as median survival time at 400 mg/kg, ip qd administered every 3 days for 7 days; type: functional; conditions: route intraperitoneal; procedure, shortened: as §1
L1210 [18] = test: Antitumor activity against mouse L1210 cells allografted in mouse assessed as median survival time at 200 mg/kg, ip qd administered every 3 days for 7 days; type: functional; conditions: route intraperitoneal; procedure, shortened: as §1
L1210 [19] = test: Antitumor activity against mouse L1210 cells allografted in mouse assessed as median survival time at 50 mg/kg, ip qd administered every 3 days for 7 days; type: functional; conditions: route intraperitoneal; procedure, shortened: as §1
[20] = Cytotoxicity against RBL cells assessed as growth inhibition; type: functional; conditions: Rattus norvegicus, read-out: ID50 (the source's name)
L1210 [21] = test: Antitumor activity against mouse L1210 cells allografted in mouse assessed as increase in life span at 200 mg/kg, ip qd administered every 3 days for 7 days relative to control; type: functional; conditions: route intraperitoneal; procedure, shortened: as §2
L1210 [22] = test: Antitumor activity against mouse L1210 cells allografted in mouse assessed as median survival time at 100 mg/kg, ip qd administered every 3 days for 7 days; type: functional; conditions: route intraperitoneal; procedure, shortened: as §1
L1210 [23] = test: Antitumor activity against mouse L1210 cells allografted in mouse assessed as increase in life span at 400 mg/kg, ip qd administered every 3 days for 7 days relative to control; type: functional; conditions: route intraperitoneal; procedure, shortened: as §2
L1210 [24] = test: Antitumor activity against mouse L1210 cells allografted in mouse assessed as increase in life span at 25 mg/kg, ip qd administered every 3 days for 7 days relative to control; type: functional; conditions: route intraperitoneal; procedure, shortened: as §2
Mus musculus = test: Toxicity in mouse allografted with mouse L1210 cells at 15 to 525 mg/kg, ip qd administered every 3 days for 7 days; type: organism-based; set-up: dose 15-525 mg/kg, route intraperitoneal; conditions: in vivo
Procedure, shortened: (§4)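 Mice inoculated ip with 10^5 L1210 cells on day 0. Test agents injected ip in 10% Tween 80 on days 1, 4 and 7; doses 15 to 525 mg/kg. Positive control given as disodium salt in aqueous solution. Test groups of 5, control groups of 10-15. Median survival scored; %ILS = 100 × (T − C)/C.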

L1210 [25] = test: Antitumor activity against mouse L1210 cells allografted in mouse assessed as increase in life span at 15 to 525 mg/kg, ip qd administered every 3 days for 7 days; type: functional, organism-based; procedure, shortened: as §4

Nc1nc(N)c2nc(CNc3ccc(C(=O)N[C@@H](CCC(=O)NCc4ccccc4)C(=O)NCc4ccccc4)cc3)cnc2n1
ILS at 7 mg/kg (L1210 [1]): 30%

CCCCNC(=O)CC[C@H](NC(=O)c1ccc(N(C)Cc2cnc3nc(N)nc(N)c3n2)cc1)C(=O)NCCCC
IC50 (CCRF-CEM): > 10 µg/mL

CCC(C)NC(=O)CC[C@H](NC(=O)c1ccc(N(C)Cc2cnc3nc(N)nc(N)c3n2)cc1)C(=O)NC(C)CC (stereo partly drawn)
IC50 (CCRF-CEM): > 10 µg/mL

CCCNC(=O)CC[C@H](NC(=O)c1ccc(N(C)Cc2cnc3nc(N)nc(N)c3n2)cc1)C(=O)NCCC
MST (L1210 [2]): 11 days | ILS at 225 mg/kg (L1210 [3]): 27% | Drug metabolism (Serum [4]): metabolite_notdetected | MST (L1210 [5]): 13 days | ID50 [6]: 1.8 ×10⁻⁷ M | ILS at 150 mg/kg (L1210 [7]): 0% | IC50 (CCRF-CEM): 7 µg/mL (≈ 13 µM) | ILS at 350 mg/kg (L1210 [8]): 18% | ILS at 525 mg/kg (L1210 [9]): 18% | MST (L1210 [10]): 13 days | MST (L1210 [11]): 14 days

COc1ccc(CCNC(=O)CC[C@H](NC(=O)c2ccc(N(C)Cc3cnc4nc(N)nc(N)c4n3)cc2)C(=O)NCCc2ccc(OC)c(OC)c2)cc1OC
IC50 (CCRF-CEM): > 10 µg/mL

Nc1nc(N)c2nc(CNc3ccc(C(=O)N[C@@H](CCC(=O)O)C(=O)O)cc3)cnc2n1 [AMINOPTERIN]
ILS at 0.18 mg/kg (L1210 [12]): 30%

CCCCOC(=O)CC[C@H](NC(=O)c1ccc(N(C)Cc2cnc3nc(N)nc(N)c3n2)cc1)C(=O)OCCCC
ID50 [6]: 5 ×10⁻⁷ M | IC50 (CCRF-CEM): 0.032 µg/mL (≈ 0.0565 µM) | Drug metabolism (Serum [13]): metabolite_detected

CN(Cc1cnc2nc(N)nc(N)c2n1)c1ccc(C(=O)N[C@@H](CCC(=O)NCc2ccccc2)C(=O)NCc2ccccc2)cc1
MST (L1210 [2]): 15 days | MST (L1210 [14]): 12 days | Drug metabolism (Liver): metabolite_detected | ILS at 50 mg/kg (L1210 [15]): 44% | Drug metabolism (Serum [4]): metabolite_notdetected | Drug metabolism (Plasma): metabolite_detected | ILS at 100 mg/kg (L1210 [16]): 44% | ILS at 150 mg/kg (L1210 [7]): 66% | IC50 (CCRF-CEM): 7.6 µg/mL (≈ 12 µM) | MST (L1210 [17]): 8 days | MST (L1210 [18]): 9 days | MST (L1210 [19]): 13 days | IC50 [20]: 2.5 µg/mL (≈ 3.95 µM) | ILS at 200 mg/kg (L1210 [21]): 0% | MST (L1210 [22]): 13 days | ILS at 400 mg/kg (L1210 [23]): -11% | ILS at 25 mg/kg (L1210 [24]): 33%

CN(Cc1cnc2nc(N)nc(N)c2n1)c1ccc(C(=O)N[C@@H](CCC(=O)N2CCCC2)C(=O)N2CCCC2)cc1
Activity (Mus musculus): Toxic | Activity (L1210 [25]): inactive

From ChEMBL document CHEMBL3244060, “Methotrexate analogues. 8. Synthesis and biological evaluation of bisamide derivatives as potential prodrugs” (J Med Chem, 1977)
